Results collected from several papers.
Protocols differ between the studies behind these lines.
PADI4: Protein-arginine deiminase type-4 (PADI4, Homo sapiens, UniProt Q9UM07)
MAOB: Amine oxidase [flavin-containing] B (MAOB, Homo sapiens, UniProt P27338)
HDAC9: Histone deacetylase 9 (HDAC9, Homo sapiens, UniProt Q9UKV0)
Pancreatic alpha-amylase: Pancreatic alpha-amylase (Homo sapiens, UniProt P04746)

SMILES | target | effect on | action | method | setting | IC50
Nc1nc2c(s1)C(c1ccccc1Cl)CC(=O)N2 (stereo not drawn) | Retinaldehyde dehydrogenase 3 (ALDH1A3, Homo sapiens, UniProt P47895) | enzyme activity | inhibitor | – | – | < 10 µM
Cc1ccc(COc2ccc3ccc(C(=O)N[C@@H](CCCNC(=N)CCl)C(=O)NCc4ccccc4)cc3c2)cc1 | PADI4 | enzyme activity | inhibitor | fluorescence | with preincubation | 2.19 µM
O=C(Nc1ccc(F)c(Br)c1)c1ccc2c(c1)C(=O)NC2=O | MAOB | enzyme activity | inhibitor | – | – | 0.011 µM
NC/C(=C\F)COc1cccc(Cn2c(=S)[nH]c(=O)c3[nH]cnc32)c1 | MAOB | enzyme activity | inhibitor | – | – | 13 µM
CN1CCC(CNc2ccc3ncc(-c4cccc(OC(F)(F)F)c4)n3n2)CC1 | Beta-1 adrenergic receptor (ADRB1, Homo sapiens, UniProt P08588) | cAMP | antagonist | – | – | 6.75 µM
O=C(Nc1ccccc1)c1ccc2c(c1)C(=O)NC2=O | MAOB | enzyme activity | inhibitor | – | – | 3.25 µM
O=C(NO)c1ccc(Cn2cnc3c(Nc4ccc(Cl)cc4)ncnc32)cc1 | HDAC9 | enzyme activity | inhibitor | – | – | 0.385 µM
N=C(CCl)NCCC[C@H](NC(=O)c1cnc2cc(O)ccc2c1)C(=O)NCc1ccccc1 | PADI4 | enzyme activity | inhibitor | fluorescence | with preincubation | 0.342 µM
O=C(CCNC(=O)CNC(=O)CC(c1ccccc1)(c1ccccc1)c1ccccc1)NCC1CCN(Cc2ccc(F)cc2)CC1 | Muscarinic acetylcholine receptor M4 (CHRM4, Homo sapiens, UniProt P08173) | ligand displacement | – | radioligand | cell membranes | 11.6 µM
COc1ccc(N(Cc2nc(-c3ccc(F)cc3)cs2)C(=O)CCCCCC(=O)NO)cc1 | HDAC9 | enzyme activity | inhibitor | – | – | > 10 µM
COc1cc(/C=N/NC(=S)N/N=C/c2ccc(C=O)cc2)ccc1Oc1ccnc2cc(Cl)ccc12 | Pancreatic alpha-amylase | enzyme activity | inhibitor | absorbance | – | 58.7 µM
C[C@@]12C[C@@]3(O)O[C@@H](O1)[C@]1(COC(=O)c4ccccc4)[C@H]3C[C@@]12O[C@@H]1O[C@H](COC(=O)c2cc(O)c(O)c(O)c2)[C@@H](O)[C@H](O)[C@H]1O | Catechol O-methyltransferase (Comt, Rattus norvegicus, UniProt P22734) | enzyme activity | inhibitor | – | – | 16.2 µM
CN(C)c1ccc2cc(C(=O)N[C@@H](CCCNC(=N)CCl)c3nc4ccccc4[nH]3)ccc2c1 | PADI4 | enzyme activity | inhibitor | fluorescence | with preincubation | 1.06 µM
COc1cc(/C=N/NC(=S)NN=Cc2ccncc2)ccc1Oc1ccnc2cc(Cl)ccc12 | Pancreatic alpha-amylase | enzyme activity | inhibitor | absorbance | – | 49.7 µM
CS(=O)(=O)Nc1ccc(Nc2nc(-c3cc4ccccc4oc3=O)cs2)cc1Oc1ccccc1 | Carbonic anhydrase 9 (CA9, Homo sapiens, UniProt Q16790) | enzyme activity | inhibitor | – | – | 1.69 µM
COc1cc(/C=N/NC(=S)N/N=C/c2ccc(Cl)cc2)ccc1Oc1ccnc2cc(Cl)ccc12 | Pancreatic alpha-amylase | enzyme activity | inhibitor | absorbance | – | 44.1 µM
N=C(CCl)NCCC[C@H](NC(=O)c1cccc(-c2ccc(B(O)O)cc2)c1)c1nc2ccccc2[nH]1 | PADI4 | enzyme activity | inhibitor | fluorescence | with preincubation | 0.588 µM
O=C(N[C@@H](CSCc1nc2cc([N+](=O)[O-])ccc2[nH]1)C(=O)NO)c1ccccc1 | Lactoylglutathione lyase (GLO1, Homo sapiens, UniProt Q04760) | enzyme activity | inhibitor | – | – | 454 µM
CCCC[C@@H](NC(=O)[C@@H](Cc1cn(C(=O)OC)c2ccccc12)NC(=O)[C@H](CC(C)(C)C)NC(=O)N1[C@H](C)CCC[C@@H]1C)C(=O)O | Endothelin receptor type B (EDNRB, Homo sapiens, UniProt P24530) | ligand displacement | – | radioligand | cell membranes | 0.00329 µM
N=C(CCl)NCCC[C@H](NC(=O)c1ccc2cc(B(O)O)ccc2c1)c1nc2ccccc2[nH]1 | PADI4 | enzyme activity | inhibitor | fluorescence | with preincubation | 0.295 µM
O=C(Nc1cc(Cl)cc(Cl)c1)c1ccc2c(c1)C(=O)NC2=O | MAOB | enzyme activity | inhibitor | – | – | 0.055 µM
